Results from publication PMC9979266 (Acta Pharmaceutica Sinica. B, 2022).

Legend:
[1] = test system: TGF-β1-induced A549 cells; assay: Marker expression; type: cell-based, human; details: n = 3; for miR-23b-5p expression after inhibitor treatment: 10 μmol/L pretreatment, qPCR
Outline: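 A549 in RPMI 1640 + 10% FBS, plated 24 h, serum-starved overnight. Three pathway inhibitors at 10 μmol/L added 30 min before TGF-β1 (5 ng/mL) plus test peptide. Harvest: RNA/protein at 48 h, phosphoproteins at 1 h. Western: 30 μg protein, 10% SDS-PAGE, ECL, GAPDH-normalised. qPCR: 2−ΔΔCt with GAPDH (mRNA) or U6 (miRNA) reference. At least three independent replicates, mean ± SD.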

NIH3T3 cells = assay: MTT cell cytotoxicity assay, NIH3T3; type: cell-based, murine; details: 10–160 μmol/L, 24 h, n = 3

Compound	miR-23b-5p expression after inhibitor treatment [1]	AQP5 expression after inhibitor pretreatment ([1]; 10 μmol/L, 30 min pretreatment, Western blot)	Cytotoxicity against NIH3T3 cells (NIH3T3 cells)
COc1cccc(-c2cc(=O)c3ccccc3o2)c1N [PD98059]	reduced	elevated	
C[S+]([O-])c1ccc(-c2nc(-c3ccncc3)c(-c3ccc(F)cc3)[nH]2)cc1 (stereo not drawn) [SB203580]	reduced		
DHAAPQIR-NH2 [DR3d4dA]			no toxicity
DHANPQIR-NH2 [DR3dA]			no toxicity
DHNAPQIR-NH2 [DR4dA]			no toxicity
